Laboratory results taken from ChEMBL document CHEMBL1131147, “7-Arylidenenaltrexones as selective delta1 opioid receptor antagonists” (J Med Chem, 1998).

Molecular target: Delta-type opioid receptor (Mus musculus) (UniProt P32300)
Test: Inhibition of DADLE binding to Opioid receptor delta 1 of mouse vas deferens
Procedure, shortened: (§1)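 Electrically stimulated smooth muscle: guinea pig ileal longitudinal muscle with morphine or ethylketazocine, mouse vas deferens with DADLE. Antagonist 100 nM incubated 15 min (30 min in footnoted cases) before agonist. IC50 ratio = agonist IC50 with antagonist divided by control IC50 in the same preparation; mean ± SEM, n shown.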

Sequence of Delta-type opioid receptor (Mus musculus) (P32300 whole entry): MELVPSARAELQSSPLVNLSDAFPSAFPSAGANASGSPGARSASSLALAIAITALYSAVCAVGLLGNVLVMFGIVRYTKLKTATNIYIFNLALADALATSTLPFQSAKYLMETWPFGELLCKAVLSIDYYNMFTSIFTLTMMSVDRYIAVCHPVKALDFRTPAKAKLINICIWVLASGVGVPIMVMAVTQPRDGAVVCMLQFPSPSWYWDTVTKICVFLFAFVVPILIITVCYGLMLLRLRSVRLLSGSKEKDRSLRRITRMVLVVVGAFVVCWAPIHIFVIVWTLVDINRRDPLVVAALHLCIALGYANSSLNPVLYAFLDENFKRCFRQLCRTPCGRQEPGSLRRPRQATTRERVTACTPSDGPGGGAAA

| Compound | IC50 ratio |
| --- | --- |
| O=C1/C(=C\c2ccccc2Cl)C[C@@]2(O)C3Cc4ccc(O)c5c4C2(CCN3CC2CC2)[C@H]1O5 (stereo not given in full) | 130 |
| O=C1/C(=C\c2ccccc2)C[C@@]2(O)[C@H]3Cc4ccc(O)c5c4[C@@]2(CCN3CC2CC2)[C@H]1O5 | 35 |
| COc1ccccc1/C=C1/C[C@@]2(O)C3Cc4ccc(O)c5c4C2(CCN3CC2CC2)[C@@H](O5)C1=O (stereo not given in full) | 120 |
| O=C1/C(=C\c2ccc(-c3ccc4ccccc4c3)cc2)C[C@@]2(O)C3Cc4ccc(O)c5c4C2(CCN3CC2CC2)[C@H]1O5 (stereo not given in full) | 11.6 |
| O=C1/C(=C\c2ccccc2F)C[C@@]2(O)C3Cc4ccc(O)c5c4C2(CCN3CC2CC2)[C@H]1O5 (stereo not given in full) | 17 |
| O=C1/C(=C\c2ccc(F)cc2)C[C@@]2(O)C3Cc4ccc(O)c5c4C2(CCN3CC2CC2)[C@H]1O5 (stereo not given in full) | 2.01 |
| O=C1/C(=C\c2ccc(-c3cccc4ccccc34)cc2)C[C@@]2(O)C3Cc4ccc(O)c5c4C2(CCN3CC2CC2)[C@H]1O5 (stereo not given in full) | 12.7 |

Molecular target: Kappa-type opioid receptor (Cavia porcellus) (UniProt P41144)
Test: Inhibition of ethylketazocine binding to Opioid receptor kappa 1 of guinea pig ileal longitudinal muscle
Procedure, shortened: as §1

Sequence of Kappa-type opioid receptor (Cavia porcellus) (P41144 whole entry): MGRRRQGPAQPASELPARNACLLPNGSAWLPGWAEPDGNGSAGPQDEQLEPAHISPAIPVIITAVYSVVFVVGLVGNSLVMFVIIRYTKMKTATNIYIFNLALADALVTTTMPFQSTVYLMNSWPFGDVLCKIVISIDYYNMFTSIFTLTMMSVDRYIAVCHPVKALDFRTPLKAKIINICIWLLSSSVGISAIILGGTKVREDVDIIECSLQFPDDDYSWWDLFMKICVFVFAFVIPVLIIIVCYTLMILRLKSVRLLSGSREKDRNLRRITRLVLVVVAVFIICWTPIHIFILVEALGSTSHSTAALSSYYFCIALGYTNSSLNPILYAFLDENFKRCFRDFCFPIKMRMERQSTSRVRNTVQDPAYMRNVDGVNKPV

| Compound | IC50 ratio |
| --- | --- |
| O=C1/C(=C\c2ccccc2Cl)C[C@@]2(O)C3Cc4ccc(O)c5c4C2(CCN3CC2CC2)[C@H]1O5 (stereo not given in full) | 0.85 |
| O=C1/C(=C\c2ccccc2)C[C@@]2(O)[C@H]3Cc4ccc(O)c5c4[C@@]2(CCN3CC2CC2)[C@H]1O5 | 2 |
| COc1ccccc1/C=C1/C[C@@]2(O)C3Cc4ccc(O)c5c4C2(CCN3CC2CC2)[C@@H](O5)C1=O (stereo not given in full) | 1.05 |
| O=C1/C(=C\c2ccc(-c3ccc4ccccc4c3)cc2)C[C@@]2(O)C3Cc4ccc(O)c5c4C2(CCN3CC2CC2)[C@H]1O5 (stereo not given in full) | 1.07 |
| O=C1/C(=C\c2ccccc2F)C[C@@]2(O)C3Cc4ccc(O)c5c4C2(CCN3CC2CC2)[C@H]1O5 (stereo not given in full) | 1.65 |
| O=C1/C(=C\c2ccc(F)cc2)C[C@@]2(O)C3Cc4ccc(O)c5c4C2(CCN3CC2CC2)[C@H]1O5 (stereo not given in full) | 1.86 |
| O=C1/C(=C\c2ccc(-c3cccc4ccccc34)cc2)C[C@@]2(O)C3Cc4ccc(O)c5c4C2(CCN3CC2CC2)[C@H]1O5 (stereo not given in full) | 1.85 |

Molecular target: Mu-type opioid receptor (Mus musculus) (UniProt P42866)
Test: Antagonism of antinociceptive effect of morphine against Opioid receptor mu 1 in male ICR mice at a sc dose of 5 umol/kg.
Format: functional, organism-based
Procedure, shortened: (§2)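 Male ICR mice, tail-flick antinociception. Antagonist given sc at the stated dose (µmol/kg), pretreatment timed so peak antagonism coincides with the agonist's peak antinociceptive response. Agonists: DPDPE (δ1), DSLET (δ2), morphine (µ), U50488 (κ). ED50 ratio = agonist ED50 with sc antagonist divided by control ED50, with 95% confidence limits.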

Sequence of Mu-type opioid receptor (Mus musculus) (P42866 whole entry): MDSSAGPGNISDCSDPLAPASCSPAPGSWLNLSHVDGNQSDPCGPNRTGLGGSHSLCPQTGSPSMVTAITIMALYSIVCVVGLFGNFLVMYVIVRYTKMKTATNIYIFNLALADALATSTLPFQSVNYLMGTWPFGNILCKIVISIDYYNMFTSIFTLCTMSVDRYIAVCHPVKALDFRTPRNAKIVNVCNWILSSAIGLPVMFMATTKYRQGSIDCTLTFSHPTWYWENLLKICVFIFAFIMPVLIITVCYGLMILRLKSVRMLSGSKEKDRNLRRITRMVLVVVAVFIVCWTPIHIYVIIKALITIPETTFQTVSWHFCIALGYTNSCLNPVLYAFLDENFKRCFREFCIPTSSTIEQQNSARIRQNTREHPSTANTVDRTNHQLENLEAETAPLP

| Compound | ED50 ratio |
| --- | --- |
| COc1ccccc1/C=C1/C[C@@]2(O)C3Cc4ccc(O)c5c4C2(CCN3CC2CC2)[C@@H](O5)C1=O (stereo not given in full) | 1.03 |

Molecular target: Kappa-type opioid receptor (Mus musculus) (UniProt P33534)
Test: Antagonism of antinociceptive effect of U-50,488 against Opioid receptor kappa 1 in male ICR mice at a sc dose of 5 umol/kg
Format: functional, organism-based
Procedure, shortened: as §2

Sequence of Kappa-type opioid receptor (Mus musculus) (P33534 whole entry): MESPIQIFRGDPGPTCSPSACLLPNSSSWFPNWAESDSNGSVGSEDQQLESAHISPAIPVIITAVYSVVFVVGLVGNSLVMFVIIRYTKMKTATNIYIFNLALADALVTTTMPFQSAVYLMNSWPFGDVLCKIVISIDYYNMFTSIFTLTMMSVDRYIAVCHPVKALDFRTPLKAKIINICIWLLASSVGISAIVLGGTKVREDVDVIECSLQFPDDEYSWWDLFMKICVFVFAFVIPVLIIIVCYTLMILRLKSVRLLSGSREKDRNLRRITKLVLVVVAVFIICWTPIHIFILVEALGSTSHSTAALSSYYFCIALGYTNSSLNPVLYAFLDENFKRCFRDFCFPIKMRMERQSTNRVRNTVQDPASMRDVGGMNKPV

| Compound | ED50 ratio |
| --- | --- |
| O=C1/C(=C\c2ccccc2Cl)C[C@@]2(O)C3Cc4ccc(O)c5c4C2(CCN3CC2CC2)[C@H]1O5 (stereo not given in full) | 0.73 |

Molecular target: Mu-type opioid receptor (Cavia porcellus) (UniProt P97266)
Test: Inhibition of morphine binding to Opioid receptor mu 1 of guinea pig ileal longitudinal muscle
Procedure, shortened: as §1

Sequence of Mu-type opioid receptor (Cavia porcellus) (P97266 whole entry): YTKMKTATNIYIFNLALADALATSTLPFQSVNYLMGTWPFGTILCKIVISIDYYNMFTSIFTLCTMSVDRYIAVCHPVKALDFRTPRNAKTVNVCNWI

| Compound | IC50 ratio |
| --- | --- |
| O=C1/C(=C\c2ccccc2Cl)C[C@@]2(O)C3Cc4ccc(O)c5c4C2(CCN3CC2CC2)[C@H]1O5 (stereo not given in full) | 1.34 |
| O=C1/C(=C\c2ccccc2)C[C@@]2(O)[C@H]3Cc4ccc(O)c5c4[C@@]2(CCN3CC2CC2)[C@H]1O5 | 13.1 |
| COc1ccccc1/C=C1/C[C@@]2(O)C3Cc4ccc(O)c5c4C2(CCN3CC2CC2)[C@@H](O5)C1=O (stereo not given in full) | 8.49 |
| O=C1/C(=C\c2ccc(-c3ccc4ccccc4c3)cc2)C[C@@]2(O)C3Cc4ccc(O)c5c4C2(CCN3CC2CC2)[C@H]1O5 (stereo not given in full) | 3.32 |
| O=C1/C(=C\c2ccccc2F)C[C@@]2(O)C3Cc4ccc(O)c5c4C2(CCN3CC2CC2)[C@H]1O5 (stereo not given in full) | 3.86 |
| O=C1/C(=C\c2ccc(F)cc2)C[C@@]2(O)C3Cc4ccc(O)c5c4C2(CCN3CC2CC2)[C@H]1O5 (stereo not given in full) | 2.23 |
| O=C1/C(=C\c2ccc(-c3cccc4ccccc34)cc2)C[C@@]2(O)C3Cc4ccc(O)c5c4C2(CCN3CC2CC2)[C@H]1O5 (stereo not given in full) | 1.23 |

Molecular target: Delta-type opioid receptor (Mus musculus) (UniProt P32300)
Test: Antagonism of antinociceptive effect of DPDPE against delta 1 opioid receptor in male ICR mice at a sc dose of 5 umol/kg
Format: functional, organism-based
Procedure, shortened: as §2

| Compound | ED50 ratio |
| --- | --- |
| O=C1/C(=C\c2ccccc2Cl)C[C@@]2(O)C3Cc4ccc(O)c5c4C2(CCN3CC2CC2)[C@H]1O5 (stereo not given in full) | 3.7 |
| COc1ccccc1/C=C1/C[C@@]2(O)C3Cc4ccc(O)c5c4C2(CCN3CC2CC2)[C@@H](O5)C1=O (stereo not given in full) | 2 |

Molecular target: Delta-type opioid receptor (Mus musculus) (UniProt P32300)
Test: Antagonism of antinociceptive effect of DSLET against delta 2 opioid receptor in male ICR mice at a sc dose of 16 umol/kg
Format: functional, organism-based
Procedure, shortened: as §2

| Compound | ED50 ratio |
| --- | --- |
| O=C1/C(=C\c2ccccc2Cl)C[C@@]2(O)C3Cc4ccc(O)c5c4C2(CCN3CC2CC2)[C@H]1O5 (stereo not given in full) | 7.2 |
| O=C1/C(=C\c2ccccc2)C[C@@]2(O)[C@H]3Cc4ccc(O)c5c4[C@@]2(CCN3CC2CC2)[C@H]1O5 | 9.6 |
| COc1ccccc1/C=C1/C[C@@]2(O)C3Cc4ccc(O)c5c4C2(CCN3CC2CC2)[C@@H](O5)C1=O (stereo not given in full) | 6.8 |

System: not listed separately
Test: Relative affinity for delta and mu receptors
Procedure, shortened: (§3)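 Selectivity ratio = DADLE IC50 ratio (MVD) divided by morphine or EK IC50 ratio (GPI), with 100 nM antagonist. Where an IC50 ratio was below or near unity, a value of 1 was used.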

| Compound | Selectivity ratio |
| --- | --- |
| O=C1/C(=C\c2ccccc2Cl)C[C@@]2(O)C3Cc4ccc(O)c5c4C2(CCN3CC2CC2)[C@H]1O5 (stereo not given in full) | 130 |
| O=C1/C(=C\c2ccccc2)C[C@@]2(O)[C@H]3Cc4ccc(O)c5c4[C@@]2(CCN3CC2CC2)[C@H]1O5 | 2.7 |
| COc1ccccc1/C=C1/C[C@@]2(O)C3Cc4ccc(O)c5c4C2(CCN3CC2CC2)[C@@H](O5)C1=O (stereo not given in full) | 14.1 |
| O=C1/C(=C\c2ccc(-c3ccc4ccccc4c3)cc2)C[C@@]2(O)C3Cc4ccc(O)c5c4C2(CCN3CC2CC2)[C@H]1O5 (stereo not given in full) | 3.5 |
| O=C1/C(=C\c2ccccc2F)C[C@@]2(O)C3Cc4ccc(O)c5c4C2(CCN3CC2CC2)[C@H]1O5 (stereo not given in full) | 4.4 |
| O=C1/C(=C\c2ccc(F)cc2)C[C@@]2(O)C3Cc4ccc(O)c5c4C2(CCN3CC2CC2)[C@H]1O5 (stereo not given in full) | 0.9 |
| O=C1/C(=C\c2ccc(-c3cccc4ccccc34)cc2)C[C@@]2(O)C3Cc4ccc(O)c5c4C2(CCN3CC2CC2)[C@H]1O5 (stereo not given in full) | 10.3 |

Molecular target: Kappa-type opioid receptor (Mus musculus) (UniProt P33534)
Test: Antagonism of antinociceptive effect of U-50,488 against kOpioid receptor kappa 1 in male ICR mice at a sc dose of 5 umol/kg
Format: functional, organism-based
Procedure, shortened: as §2

| Compound | ED50 ratio |
| --- | --- |
| COc1ccccc1/C=C1/C[C@@]2(O)C3Cc4ccc(O)c5c4C2(CCN3CC2CC2)[C@@H](O5)C1=O (stereo not given in full) | 0.47 |

Molecular target: Kappa-type opioid receptor (Mus musculus) (UniProt P33534)
Test: Antagonism of antinociceptive effect of U-50,488 against kOpioid receptor kappa 1 in male ICR mice at a sc dose of 16 umol/kg
Format: functional, organism-based
Procedure, shortened: as §2

| Compound | ED50 ratio |
| --- | --- |
| COc1ccccc1/C=C1/C[C@@]2(O)C3Cc4ccc(O)c5c4C2(CCN3CC2CC2)[C@@H](O5)C1=O (stereo not given in full) | 0.84 |

Molecular target: Delta-type opioid receptor (Mus musculus) (UniProt P32300)
Test: Antagonism of antinociceptive effect of DPDPE against delta 1 opioid receptor in male ICR mice at a sc dose of 16 umol/kg
Format: functional, organism-based
Procedure, shortened: as §2

| Compound | ED50 ratio |
| --- | --- |
| O=C1/C(=C\c2ccccc2Cl)C[C@@]2(O)C3Cc4ccc(O)c5c4C2(CCN3CC2CC2)[C@H]1O5 (stereo not given in full) | 11.4 |
| O=C1/C(=C\c2ccccc2)C[C@@]2(O)[C@H]3Cc4ccc(O)c5c4[C@@]2(CCN3CC2CC2)[C@H]1O5 | 16.8 |
| COc1ccccc1/C=C1/C[C@@]2(O)C3Cc4ccc(O)c5c4C2(CCN3CC2CC2)[C@@H](O5)C1=O (stereo not given in full) | 11.1 |

System: not listed separately
Test: Relative affinity for delta and kappa receptors
Procedure, shortened: as §3

| Compound | Selectivity ratio |
| --- | --- |
| O=C1/C(=C\c2ccccc2Cl)C[C@@]2(O)C3Cc4ccc(O)c5c4C2(CCN3CC2CC2)[C@H]1O5 (stereo not given in full) | 130 |
| O=C1/C(=C\c2ccccc2)C[C@@]2(O)[C@H]3Cc4ccc(O)c5c4[C@@]2(CCN3CC2CC2)[C@H]1O5 | 17.5 |
| COc1ccccc1/C=C1/C[C@@]2(O)C3Cc4ccc(O)c5c4C2(CCN3CC2CC2)[C@@H](O5)C1=O (stereo not given in full) | 120 |
| O=C1/C(=C\c2ccc(-c3ccc4ccccc4c3)cc2)C[C@@]2(O)C3Cc4ccc(O)c5c4C2(CCN3CC2CC2)[C@H]1O5 (stereo not given in full) | 11.6 |
| O=C1/C(=C\c2ccccc2F)C[C@@]2(O)C3Cc4ccc(O)c5c4C2(CCN3CC2CC2)[C@H]1O5 (stereo not given in full) | 10.3 |
| O=C1/C(=C\c2ccc(F)cc2)C[C@@]2(O)C3Cc4ccc(O)c5c4C2(CCN3CC2CC2)[C@H]1O5 (stereo not given in full) | 1.1 |
| O=C1/C(=C\c2ccc(-c3cccc4ccccc34)cc2)C[C@@]2(O)C3Cc4ccc(O)c5c4C2(CCN3CC2CC2)[C@H]1O5 (stereo not given in full) | 6.9 |

Molecular target: Mu-type opioid receptor (Mus musculus) (UniProt P42866)
Test: Antagonism of antinociceptive effect of morphine against Opioid receptor mu 1 in male ICR mice at a sc dose of 16 umol/kg
Format: functional, organism-based
Procedure, shortened: as §2

| Compound | ED50 ratio |
| --- | --- |
| O=C1/C(=C\c2ccccc2Cl)C[C@@]2(O)C3Cc4ccc(O)c5c4C2(CCN3CC2CC2)[C@H]1O5 (stereo not given in full) | 7.1 |
| O=C1/C(=C\c2ccccc2)C[C@@]2(O)[C@H]3Cc4ccc(O)c5c4[C@@]2(CCN3CC2CC2)[C@H]1O5 | 5.7 |
| COc1ccccc1/C=C1/C[C@@]2(O)C3Cc4ccc(O)c5c4C2(CCN3CC2CC2)[C@@H](O5)C1=O (stereo not given in full) | 5.8 |

Molecular target: Delta-type opioid receptor (Mus musculus) (UniProt P32300)
Test: Antagonism of antinociceptive effect of DSLET against delta 2 opioid receptor in male ICR mice at a sc dose of 5 umol/kg
Format: functional, organism-based
Procedure, shortened: as §2

| Compound | ED50 ratio |
| --- | --- |
| O=C1/C(=C\c2ccccc2Cl)C[C@@]2(O)C3Cc4ccc(O)c5c4C2(CCN3CC2CC2)[C@H]1O5 (stereo not given in full) | 0.87 |
| COc1ccccc1/C=C1/C[C@@]2(O)C3Cc4ccc(O)c5c4C2(CCN3CC2CC2)[C@@H](O5)C1=O (stereo not given in full) | 0.8 |

Molecular target: Mu-type opioid receptor (Mus musculus) (UniProt P42866)
Test: Antagonism of antinociceptive effect of morphine against Opioid receptor mu 1 in male ICR mice at a sc dose of 5 umol/kg
Format: functional, organism-based
Procedure, shortened: as §2

| Compound | ED50 ratio |
| --- | --- |
| O=C1/C(=C\c2ccccc2Cl)C[C@@]2(O)C3Cc4ccc(O)c5c4C2(CCN3CC2CC2)[C@H]1O5 (stereo not given in full) | 0.53 |

Molecular target: Kappa-type opioid receptor (Mus musculus) (UniProt P33534)
Test: Antagonism of antinociceptive effect of U-50,488 against Opioid receptor kappa 1 in male ICR mice at a sc dose of 16 umol/kg
Format: functional, organism-based
Procedure, shortened: as §2

| Compound | ED50 ratio |
| --- | --- |
| O=C1/C(=C\c2ccccc2Cl)C[C@@]2(O)C3Cc4ccc(O)c5c4C2(CCN3CC2CC2)[C@H]1O5 (stereo not given in full) | 0.9 |
| O=C1/C(=C\c2ccccc2)C[C@@]2(O)[C@H]3Cc4ccc(O)c5c4[C@@]2(CCN3CC2CC2)[C@H]1O5 | 1.8 |
